Our source for the Activity and IC50 values is ChEMBL document CHEMBL1146092, “Practical synthesis and evaluation of the biological activities of 1alpha,25-dihydroxyvitamin D3 antagonists, 1alpha,25-dihydroxyvitamin D3-26,23-lactams. Designed on the basis of the helix 12-folding inhibition hypothesis” (J Med Chem, 2006).

Test [1] has as its target T1, Vitamin D3 receptor (Gallus gallus) (UniProt O42392).
T1 sequence (whole entry): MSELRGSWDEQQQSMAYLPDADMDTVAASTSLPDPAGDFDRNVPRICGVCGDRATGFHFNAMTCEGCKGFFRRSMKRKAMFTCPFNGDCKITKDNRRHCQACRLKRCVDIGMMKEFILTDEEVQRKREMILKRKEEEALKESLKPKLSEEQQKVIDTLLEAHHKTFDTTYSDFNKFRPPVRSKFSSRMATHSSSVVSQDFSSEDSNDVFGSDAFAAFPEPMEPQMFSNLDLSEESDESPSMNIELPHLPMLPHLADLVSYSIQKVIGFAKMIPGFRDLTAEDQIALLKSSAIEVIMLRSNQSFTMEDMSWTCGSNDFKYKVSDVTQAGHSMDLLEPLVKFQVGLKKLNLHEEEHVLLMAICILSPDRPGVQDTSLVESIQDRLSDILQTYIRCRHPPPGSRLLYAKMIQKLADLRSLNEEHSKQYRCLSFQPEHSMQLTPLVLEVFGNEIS
As to the kind of experiment: Binding affinity to chick intestinal VDR relative to 1,25-D3. In short, it runs like this: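 Competitive binding: receptor solution was incubated with [26,27-methyl-³H]-1,25-D3 (15 000 dpm, 180 Ci/mmol) and graded test compound in ethanol for 60 min at 25 °C. It was then cooled to 4 °C and precipitated with 40% PEG 6000, and the pellet was spun at 2260g for 60 min at 4 °C. Pellet radioactivity was counted by liquid scintillation. Affinity is expressed relative to 1,25-D3 = 100.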

In a further test the target is T2, Vitamin D3 receptor (Homo sapiens, UniProt P11473).
T2 sequence (P11473 whole entry): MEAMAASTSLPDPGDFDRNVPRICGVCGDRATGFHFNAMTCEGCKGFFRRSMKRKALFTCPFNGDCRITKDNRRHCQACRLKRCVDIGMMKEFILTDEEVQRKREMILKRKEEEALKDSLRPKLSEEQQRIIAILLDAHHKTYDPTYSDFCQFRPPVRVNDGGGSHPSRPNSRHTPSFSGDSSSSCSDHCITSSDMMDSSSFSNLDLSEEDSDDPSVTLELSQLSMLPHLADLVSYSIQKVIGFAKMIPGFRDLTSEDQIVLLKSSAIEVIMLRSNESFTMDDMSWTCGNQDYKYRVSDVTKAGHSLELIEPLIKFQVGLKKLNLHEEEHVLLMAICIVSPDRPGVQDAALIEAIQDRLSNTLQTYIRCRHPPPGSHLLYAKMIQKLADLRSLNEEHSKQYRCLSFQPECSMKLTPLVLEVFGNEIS
Briefly: Antagonist activity assessed by differentiation of 1,25-D3-induced HL60 cells. The conditions noted are these: hl-60. The test is classed as functional, cell-based. In short, it runs like this: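 HL-60 cells in RPMI-1640 with 10% heat-inactivated FBS, seeded at 3 × 10³ cells/mL. Cells were given graded test compound in ethanol plus 1,25-D3 as the inducer, then cultured 96 h at 37 °C in 5% CO2 with no medium change. NBT (0.1%) and TPA (100 ng/mL) were added at final concentrations for 25 min at 37 °C. NBT-positive cells were counted on cytospin smears, and IC50 was taken.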

The target in test [2] is T3, Vitamin D3 receptor (Rattus norvegicus) (UniProt P13053).
T3 sequence (whole entry): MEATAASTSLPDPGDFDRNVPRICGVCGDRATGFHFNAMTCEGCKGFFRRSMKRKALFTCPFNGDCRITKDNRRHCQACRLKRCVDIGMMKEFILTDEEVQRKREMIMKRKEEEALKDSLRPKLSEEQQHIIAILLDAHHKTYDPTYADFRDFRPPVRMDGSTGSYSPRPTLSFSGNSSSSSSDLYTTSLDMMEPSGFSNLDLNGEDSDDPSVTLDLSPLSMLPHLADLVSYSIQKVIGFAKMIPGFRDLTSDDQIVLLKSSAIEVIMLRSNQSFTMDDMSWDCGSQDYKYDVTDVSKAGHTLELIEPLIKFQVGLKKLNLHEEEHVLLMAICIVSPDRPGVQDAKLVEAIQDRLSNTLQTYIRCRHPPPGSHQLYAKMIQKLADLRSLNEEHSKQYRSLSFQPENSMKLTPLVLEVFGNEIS
As to the kind of experiment: Inhibition of rat VDR mediated transactivation of luciferase in COS7 cells. Type of test: functional, cell-based. The following applies: COS-7.

Test [3] addresses T4, Vitamin D3 receptor (Homo sapiens) (UniProt P11473).
T4 sequence (whole entry): T2 sequence (P11473 whole entry)
Briefly: Inhibition of human VDR mediated transactivation of luciferase in COS7 cells. Type of test: functional, cell-based. The conditions noted are these: COS-7.

In test [1], `C=C1/C(=C\C=C2/CCC[C@@]3(C)C2CC[C@@H]3[C@H](C)C[C@@H]2C[C@@](C)(O)C(=O)N2CCCc2ccccc2)C[C@@H](O)C[C@@H]1O` (stereo partly drawn) registered an Activity of 0.19%. Also, the IC50 entry on Vitamin D3 receptor is given as “Not Active”. Consider `C=C1/C(=C\C=C2/CCC[C@@]3(C)C2CC[C@@H]3[C@H](C)C[C@H]2C[C@@](C)(O)C(=O)N2CCCCc2ccccc2)C[C@@H](O)C[C@@H]1O` (stereo partly drawn), for which the Activity in test [1] is 0.09%. Besides, the IC50 entry on Vitamin D3 receptor was “Not Active”.

In turn, `C=C1/C(=C\C=C2/CCC[C@@]3(C)C2CC[C@@H]3[C@H](C)C[C@@H]2C[C@](C)(O)C(=O)N2Cc2ccccc2)C[C@@H](O)C[C@@H]1O` (stereo partly drawn) returned an Activity in test [1] of 0.25%. Besides, at Vitamin D3 receptor, the IC50 result is on record as “Not Active”. Molecule `C=C1/C(=C\C=C2/CCC[C@@]3(C)C2CC[C@@H]3[C@H](C)C[C@H]2C[C@](C)(O)C(=O)N2CCCc2ccccc2)C[C@@H](O)C[C@@H]1O` (stereo partly drawn) showed an Activity in test [1] of 0.68%. With `C=C1/C(=C\C=C2/CCC[C@@]3(C)C2CC[C@@H]3[C@H](C)C[C@@H]2C[C@](C)(O)C(=O)N2CCCc2ccccc2)C[C@@H](O)C[C@@H]1O` (stereo partly drawn), in test [1], the Activity is 0.03%. Further, the IC50 result against Vitamin D3 receptor was “Not Active”.

In the case of `C=C1/C(=C\C=C2/CCC[C@@]3(C)C2CC[C@@H]3[C@H](C)C[C@@H]2C[C@@](C)(O)C(=O)N2Cc2ccccc2)C[C@@H](O)C[C@@H]1O` (stereo partly drawn), the Activity in test [1] amounted to 0.25%. Also, on Vitamin D3 receptor, the IC50 entry is given as “Not Active”.

Consider `C=C1/C(=C\C=C2/CCC[C@@]3(C)C2CC[C@@H]3[C@H](C)C[C@@H]2C[C@@](C)(O)C(=O)N2CCCCc2ccccc2)C[C@@H](O)C[C@@H]1O` (stereo partly drawn), for which the Activity in test [1] worked out at 0.3%. For the same molecule, the IC50 entry against Vitamin D3 receptor is “Not Active”. For `C=C1/C(=C\C=C2/CCC[C@@]3(C)C2CC[C@@H]3[C@H](C)C[C@H]2C[C@@](C)(O)C(=O)N2Cc2ccccc2)C[C@@H](O)C[C@@H]1O` (stereo partly drawn) the same measures were 0.18% and “Not Active”.

Regarding `C=C1/C(=C\C=C2/CCC[C@@]3(C)C2CC[C@@H]3[C@H](C)C[C@H]2C[C@](C)(O)C(=O)N2Cc2ccc(OC)cc2)C[C@@H](O)C[C@@H]1O` (stereo partly drawn), the Activity in test [1] came to 2.2%. In test [1], `C=C1/C(=C\C=C2/CCC[C@@]3(C)C2CC[C@@H]3[C@H](C)C[C@@H]2C[C@](C)(O)C(=O)N2Cc2ccc(OC)cc2)C[C@@H](O)C[C@@H]1O` (stereo partly drawn) registered an Activity of 0.1%. Moreover, at Vitamin D3 receptor, the IC50 result is reported as “Not Active”.

In test [1], `C=C1/C(=C\C=C2/CCC[C@@]3(C)C2CC[C@@H]3[C@H](C)C[C@H]2C[C@@](C)(O)C(=O)N2C(C)C)C[C@@H](O)C[C@@H]1O` (stereo partly drawn) gave an Activity of 0.14%. For the same molecule, the IC50 entry at Vitamin D3 receptor is “Not Active”.

In turn, `C=C1/C(=C\C=C2/CCC[C@@]3(C)C2CC[C@@H]3[C@H](C)C[C@H]2C[C@](C)(O)C(=O)N2C(C)C)C[C@@H](O)C[C@@H]1O` (stereo partly drawn) returned an Activity in test [1] of 1.52%. `C=C1/C(=C\C=C2/CCC[C@@]3(C)C2CC[C@@H]3[C@H](C)C[C@@H]2C[C@@](C)(O)C(=O)N2Cc2ccc(OC)cc2)C[C@@H](O)C[C@@H]1O` (stereo partly drawn) yielded an Activity in test [1] of 0.3%. For the same molecule, the IC50 entry at Vitamin D3 receptor was “Not Active”. For the molecule `C=C1/C(=C\C=C2/CCC[C@@]3(C)C2CC[C@@H]3[C@H](C)C[C@H]2C[C@](C)(O)C(=O)N2CCc2ccccc2)C[C@@H](O)C[C@@H]1O` (stereo partly drawn), the Activity in test [1] turned out to be 8%. In test [1], `C=C1/C(=C\C=C2/CCC[C@@]3(C)C2CC[C@@H]3[C@H](C)C[C@@H]2C[C@](C)(O)C(=O)N2CCc2ccccc2)C[C@@H](O)C[C@@H]1O` (stereo partly drawn) showed an Activity of 0.19%. For the same molecule, on Vitamin D3 receptor, the IC50 result is on record as “Not Active”. For `C=C1/C(=C\C=C2/CCC[C@@]3(C)C2CC[C@@H]3[C@H](C)C[C@@H]2C[C@@](C)(O)C(=O)N2C(C)C)C[C@@H](O)C[C@@H]1O` (stereo partly drawn) the same measures were 0.14% and “Not Active”. `C=C1/C(=C\C=C2/CCC[C@@]3(C)C2CC[C@@H]3[C@H](C)C[C@@H]2C[C@@](C)(O)C(=O)N2CCc2ccccc2)C[C@@H](O)C[C@@H]1O` (stereo partly drawn) had an Activity in test [1] of 0.51%. Moreover, the IC50 entry on Vitamin D3 receptor is given as “Not Active”. Take `C=C1/C(=C\C=C2/CCC[C@@]3(C)C2CC[C@@H]3[C@H](C)C[C@H]2C[C@](C)(O)C(=O)N2CCCCc2ccccc2)C[C@@H](O)C[C@@H]1O` (stereo partly drawn): the Activity in test [1] stood at 5.24%.

In test [1], `C=C1/C(=C\C=C2/CCC[C@@]3(C)C2CC[C@@H]3[C@H](C)C[C@H]2C[C@@](C)(O)C(=O)N2CCc2ccccc2)C[C@@H](O)C[C@@H]1O` (stereo partly drawn) returned an Activity of 0.34%. `C=C1/C(=C\C=C2/CCC[C@@]3(C)C2CC[C@@H]3[C@H](C)C[C@H]2C[C@@](C)(O)C(=O)N2Cc2ccc(OC)cc2)C[C@@H](O)C[C@@H]1O` (stereo partly drawn): in test [1], the Activity worked out at 0.09%. The IC50 result on Vitamin D3 receptor is “Not Active”. Turning to `C=C1/C(=C\C=C2/CCC[C@@]3(C)C2CC[C@@H]3[C@H](C)C[C@@H]2C[C@](C)(O)C(=O)N2CCCCc2ccccc2)C[C@@H](O)C[C@@H]1O` (stereo partly drawn), in test [1], the Activity amounted to 0.1%. Besides, the IC50 result against Vitamin D3 receptor is listed as “Not Active”. For `C=C1/C(=C\C=C2/CCC[C@@]3(C)C2CC[C@@H]3[C@H](C)C[C@H]2C[C@@](C)(O)C(=O)N2CCCc2ccccc2)C[C@@H](O)C[C@@H]1O` (stereo partly drawn), the Activity in test [1] was determined as 0.09%. The IC50 entry at Vitamin D3 receptor is reported as “Not Active”.

In the case of `C=C1/C(=C\C=C2/CCC[C@@]3(C)C2CC[C@@H]3[C@H](C)C[C@H]2C[C@](C)(O)C(=O)N2Cc2ccccc2)C[C@@H](O)C[C@@H]1O` (stereo partly drawn), the results for the Activity result in test [2], in test [1] and in test [3] were “Dose-dependent effect”, 2.74% and “Dose-dependent effect”, respectively. For `C=C1/C(=C\C=C2/CCC[C@@]3(C)C2CC[C@@H]3[C@H](C)C[C@@H]2C[C@](C)(O)C(=O)N2C(C)C)C[C@@H](O)C[C@@H]1O` (stereo partly drawn), the Activity in test [1] came out at 0.11%. At Vitamin D3 receptor, the IC50 result is given as “Not Active”.
